# Data from PMC4470474 (Analytical biochemistry, 2014).
# Like-named read-outs stand apart in the source and are kept apart here.
# Columns and labels:
# Co(II)-HDAC8 [1] = target: T1, Co(II)-HDAC8 (Homo sapiens, UniProt Q9BY41); type: biochemical; details: for substrate inhibition at higher peptide concentrations: peptide 0 – 1600 μM; for effect of pre-incubation of the peptide with Chelex 100 on observed activity: ~6 % (v/v) Chelex 100, room temperature, three hours
# T1 sequence (Q9BY41 1-377): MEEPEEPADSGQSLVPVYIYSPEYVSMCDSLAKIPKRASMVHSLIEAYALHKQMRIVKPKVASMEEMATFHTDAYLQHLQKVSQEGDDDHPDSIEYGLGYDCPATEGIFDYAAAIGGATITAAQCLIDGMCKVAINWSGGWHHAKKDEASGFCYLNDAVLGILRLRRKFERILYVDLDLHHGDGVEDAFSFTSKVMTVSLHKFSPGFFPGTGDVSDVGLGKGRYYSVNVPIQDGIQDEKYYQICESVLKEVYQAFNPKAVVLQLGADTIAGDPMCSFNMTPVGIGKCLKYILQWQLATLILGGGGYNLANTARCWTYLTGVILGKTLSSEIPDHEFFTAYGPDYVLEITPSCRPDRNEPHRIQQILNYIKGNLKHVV
# Co(II)-HDAC8 [2] = target: T1, Co(II)-HDAC8; assay: Fluorescamine assay, HDAC8-catalyzed deacetylation; type: biochemical; details: 200 μM peptide, 0.5 μM HDAC8, 30°C
# Procedure, shortened: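 Started with 0.5 μM HDAC8 and quenched with 1 μM TSA at 0, 30, 60 and 90 min. Enzyme removed by 10K filtration. Flow-through mixed with 1 M boric acid pH 9 and fluorescamine, 10 min at RT. Fluorescence read at ex 340/em 460 nm against an N-α-acetyl lysine methyl ester standard curve (0–5 μM).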
# HDAC8 [3] = assay: Inhibition of HDAC8 activity by magnesium; type: biochemical, human; details: 2 mM magnesium, continuous assay conditions; Figure S2
# HDAC8 [4] = details: HDAC8-catalyzed deacetylation; ref [25]; cited from earlier work
# HDAC3/NCOR1 = HDAC3/NCOR1 (Homo sapiens, UniProt O15379+O75376); assay: Optimized stopped coupled acetate assay, HDAC3/NCOR1-catalyzed deacetylation; type: biochemical; details: 100 μM peptide, 0.5 μM HDAC3/NCOR1
# Chain of HDAC3/NCOR1 (O15379 whole entry): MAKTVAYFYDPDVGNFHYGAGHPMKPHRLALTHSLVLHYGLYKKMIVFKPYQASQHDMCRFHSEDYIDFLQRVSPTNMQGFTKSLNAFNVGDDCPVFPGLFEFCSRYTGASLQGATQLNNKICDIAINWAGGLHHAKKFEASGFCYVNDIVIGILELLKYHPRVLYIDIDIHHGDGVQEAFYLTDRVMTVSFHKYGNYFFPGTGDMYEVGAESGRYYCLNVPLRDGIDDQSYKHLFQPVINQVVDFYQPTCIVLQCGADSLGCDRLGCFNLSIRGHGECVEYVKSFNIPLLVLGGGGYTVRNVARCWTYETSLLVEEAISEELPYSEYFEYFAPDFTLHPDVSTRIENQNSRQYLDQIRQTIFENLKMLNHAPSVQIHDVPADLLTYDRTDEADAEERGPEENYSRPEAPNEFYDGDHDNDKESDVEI
# Chain of HDAC3/NCOR1 (O75376 395-489 partner limits assumed): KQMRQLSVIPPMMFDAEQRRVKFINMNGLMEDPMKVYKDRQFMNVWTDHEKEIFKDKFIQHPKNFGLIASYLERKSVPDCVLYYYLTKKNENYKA
# Procedure, shortened: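 Started with 0.5 μM HDAC3/NCOR1 and quenched with 0.37% HCl at 0, 30, 60 and 90 min. Flash frozen at −80°C, then neutralised with 0.6% NaHCO₃. Pre-equilibrated ACS/citrate synthase/MDH coupler mix (ATP, NAD⁺, CoA, malate) added, 40 min at RT. NADH fluorescence read at ex 340/em 460 nm.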
# Co(II)-HDAC8 [5] = target: T1, Co(II)-HDAC8; assay: Optimized continuous coupled acetate assay, HDAC8-catalyzed deacetylation; type: biochemical; details: Figure 5 legend, 100 μM peptide
# Procedure, shortened: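 Continuous coupled format in EDTA-stripped plates. Mixed 2:1 with Ac-KGGAKac-NH₂ (100 μM final). Started with Co(II)-HDAC8 (0.5–1 μM final). Rate taken from time-dependent NADH fluorescence (ex 340/em 460 nm).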
# [6] = Michaelis-Menten fit, stopped coupled assay, 30°C, pH 8
substance,measurement,setting,value
Ac-KGGAKac-COO^−,lowering of kcat/KM relative to methylcoumarin peptide,Co(II)-HDAC8 [1]; C-terminal carboxylate vs methylcoumarin,50 fold
same,Km,Co(II)-HDAC8 [1]; [6],730 µM
same,kcat,Co(II)-HDAC8 [1]; [6],0.041 s⁻¹
same,kcat/KM,Co(II)-HDAC8 [1]; [6],56 M⁻¹ s⁻¹
same,deacetylation rate,"Co(II)-HDAC8 [1]; coupled acetate assay, 200 μM peptide, 0.5 μM HDAC8",0.0021 ± 0.0003 µM/s
same,deacetylation rate,Co(II)-HDAC8 [2],0.0027 ± 0.0008 µM/s
magnesium,inhibition of HDAC8 activity,HDAC8 [3],~ 2 fold
Ac-KGGAKac-methylcoumarin [reference compound],ΔΔG‡ (kcat/KM),Co(II)-HDAC8 [1]; Ac-KGGAKac-methylcoumarin compared to the C-terminal carboxylate peptide,2.3 kcal/mol
same,kcat/KM,HDAC8 [4],2800 M⁻¹ s⁻¹
Ac-KGGAKacW-NH2,increase of net transition state stabilization,Co(II)-HDAC8 [1]; addition of tryptophan or methylcoumarin moiety to the peptide,0.1 to 0.5 kcal/mol
same,substrate inhibition at higher peptide concentrations,Co(II)-HDAC8 [1]; stopped coupled assay,modest to substantial inhibition was observed at higher peptide concentrations
same,effect of pre-incubation of the peptide with Chelex 100 on observed activity,Co(II)-HDAC8 [1],no effect
Ac-KGGAKac-NH2,ΔΔG‡ (kcat/KM),Co(II)-HDAC8 [1]; Ac-KGGAKac-NH2 compared to Ac-KGGAKac-COO^−,1.6 kal/mol
same,initial rate for deacetylation,"Co(II)-HDAC8 [1]; Figure 5 legend, side-by-side stopped assay, 0.5 μM Co(II)-HDAC8, 100 μM peptide",0.018 ± 0.0021 µM/s
same,kcat/KM enhancement relative to Ac-KGGAKac-COO^− peptide,Co(II)-HDAC8 [1]; amide vs carboxylate,9 fold
same,substrate inhibition at higher peptide concentrations,Co(II)-HDAC8 [1]; stopped coupled assay,modest to substantial inhibition was observed at higher peptide concentrations
same,effect of pre-incubation of the peptide with Chelex 100 on observed activity,Co(II)-HDAC8 [1],no effect
same,initial rate of deacetylation,HDAC3/NCOR1,0.015 ± 0.0016 µM/s
same,initial rate for deacetylation,Co(II)-HDAC8 [5]; 0.5 μM Co(II)-HDAC8,0.011 ± 0.00041 µM/s
same,initial rate for deacetylation,Co(II)-HDAC8 [5]; 1 μM Co(II)-HDAC8,0.022 ± 0.00043 µM/s
